# Assay outcomes (PubChem BioAssay)
# DENV2 CPE rescue – inhibitors of DENV2 cytopathic effect. DENV2-infected cells, cytopathic effect rescue, plate reader. CPE inhibition, % at 9.99 µM. hit rate 1.7% among 350,000. AID 651640; in the data active = CPE inhibition above about 20%, passing the limit was not always enough; inconclusive = no clear call, values can overlap the other calls; tested in BHK-21 cells
# S100A4 inh HTS – blocks human S100A4 binding to myosin IIA peptide. S100A4/TAMRA-MyoIIA peptide fluorescence polarization. AID 652163. inhibition, % at 10.7 µM. hit rate 0.14% among 360,000. P26447;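 active = mean inhibition of at least 70% across replicates, with every replicate also reaching that level; inconclusive = mean inhibition reaches 70% but some replicates fall short; inactive = mean inhibition below 70%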
# Target sequence (P26447 whole entry, looked up): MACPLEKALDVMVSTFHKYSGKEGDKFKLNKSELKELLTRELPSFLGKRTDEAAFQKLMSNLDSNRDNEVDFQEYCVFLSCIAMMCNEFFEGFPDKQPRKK
#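 System – human S100A4 monomer protein, biochemical binding assay · Buffer or medium – Calcium-containing HEPES buffer, pH 7.2 · Timing – 5 min between mix addition and reading · Also added – TAMRA-labelled myosin IIA heavy-chain peptide probe, 5 nM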
# SIRT5 inh – inhibitors of human sirtuin-5 desuccinylase; Q9NXA8; Purified SirT5, succinyl-peptide AMC, trypsin-coupled fluorescence; hit rate 1.1% among 330,000; inhibition, % at 15 µM; in the data active = inhibition above about 15%; inconclusive = no clear call, values can overlap the other calls
# Target sequence (Q9NXA8 whole entry, looked up): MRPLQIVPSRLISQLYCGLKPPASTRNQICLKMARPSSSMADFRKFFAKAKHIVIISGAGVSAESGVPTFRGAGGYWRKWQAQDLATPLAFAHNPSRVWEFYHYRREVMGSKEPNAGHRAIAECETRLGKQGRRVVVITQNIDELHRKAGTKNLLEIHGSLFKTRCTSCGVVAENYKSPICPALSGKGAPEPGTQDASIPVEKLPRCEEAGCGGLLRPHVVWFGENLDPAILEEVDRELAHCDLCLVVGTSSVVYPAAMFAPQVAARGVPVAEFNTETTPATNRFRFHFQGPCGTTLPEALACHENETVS
# PGC1a acetyl inh – modulators of PGC1a acetylation. U2OS PGC1a acetylation, AlphaScreen anti-acetyl-lysine; with virally co-expressed GCN5 acetyltransferase. inhibition, % at 15.6 µM. hit rate 0.17% among 350,000. AID 651687;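 active = every replicate shows inhibition of at least 40%; inconclusive = mean inhibition at least 40% but some replicate below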
# Statin myotox sup – protects C2C12 myotubes from simvastatin toxicity. ATP luminescence, 48 h; scaled: DMSO 0, geranylgeraniol control 100. hit rate 0.78% among 330,000. rescue of ATP level, % at 7.49 µM. AID 602340;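 active = mean ATP rescue above about 67%, or every replicate alone reaching that limit, limit read from the data, passing the limit was not always enough; inconclusive = no clear call, values can overlap the other calls; inactive = mean under the limit and some replicate under it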;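 note: myotubes were challenged with 10 µM simvastatin during compound exposure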
# Numbers stand for hits; – = inactive; ? = inconclusive; · = no result given. The list is not random: actives were taken first. Their share in the collection is about 2.9%.
SMILES,DENV2 CPE rescue,S100A4 inh HTS,SIRT5 inh,PGC1a acetyl inh,Statin myotox sup
COc1cccc(NC(=O)CN(C)C(C)C(=O)Nc2ccc(S(=O)(=O)N3CCOCC3)cc2)c1 (stereo unspecified),–,–,–,–,·
CCN(Cc1ccc(OC)c(COC)c1)CC1CCCN(CCc2cccc(OC)c2)C1 (stereo unspecified),25.2,–,·,·,–
O=C(CN1C2=NCCCN2c2ccccc21)c1ccc(Br)s1,·,·,·,–,115
CCNC(=O)C[C@H]1CC[C@H]2[C@@H](COc3ccc(NC(=O)Cc4cccs4)cc3C(=O)N2C)O1,–,–,–,–,–
Cc1cc(NC(=O)c2ccc(N3C(=O)CCC3=O)cc2)no1,·,·,·,–,115
CCCOP(=O)(c1ccc(N(C)C)cc1)C(Nc1ccccc1)c1ccc(N(C)C)cc1 (stereo unspecified),–,–,29,–,–
Nc1nc2c(ncn2[C@@H]2O[C@H](CNCc3ccc(F)c(N4CCOCC4)c3)[C@@H](O)[C@H]2O)c(=O)[nH]1,26,–,–,–,–
COc1ccc(S(=O)(=O)Nc2ccc3c(c2)C(=O)N([C@H](C)CO)C[C@H](C)[C@H](CN(C)S(=O)(=O)c2ccc(Cl)cc2)OCCCC[C@@H](C)O3)cc1,–,–,–,–,·
C[C@H](CO)N1C[C@H](C)[C@H](CN(C)S(=O)(=O)c2ccc(Cl)cc2)Oc2ccc(NC(=O)CCCN(C)C)cc2CC1=O,–,–,–,–,–
COc1ccc2c3c([nH]c2c1)[C@@H](CO)N(C(=O)C1CC1)CC31CN(Cc2nccs2)C1,–,–,–,·,·
COc1cccc(N2CC(C(=O)Nc3nnc(SCCC4OCCO4)s3)CC2=O)c1 (stereo unspecified),93,–,–,·,–
CC=Cc1ccc2n(c1=O)C[C@H]1[C@H](CO)[C@@H](C(=O)NC3CCCCC3)N(CCC)[C@@H]21 (mixture of isomers),·,·,·,–,–
COc1ccccc1-c1noc(-c2ccccc2C(=O)NCc2ccco2)n1,·,–,–,–,–
C[C@@H]1CN([C@H](C)CO)C(=O)Cc2cc(NC(=O)CCN3CCOCC3)ccc2O[C@H]1CN(C)S(=O)(=O)c1cccs1,–,–,–,–,–
O=C(C[C@H]1CC[C@@H]2[C@H](COC[C@@H](O)CN2Cc2ccncc2)O1)NCc1ccccc1Cl,–,–,–,–,–
Cc1cccc(Nc2ncnc3onc(-c4ccc(F)cc4)c23)c1C,–,–,16,·,–
Cc1ccc(NC(=O)COc2ccc(S(=O)(=O)N3CCOCC3)cc2)cc1,·,·,·,–,152
CC(=O)N(C)C[C@H]1Oc2ncc(-c3ccc(C#N)cc3)cc2C(=O)N([C@H](C)CO)C[C@@H]1C,?,–,–,–,–
COc1ccc(S(=O)(=O)N(C)C[C@H]2OCCCC[C@@H](C)Oc3ccc(NS(=O)(=O)c4ccc(Cl)cc4)cc3C(=O)N([C@H](C)CO)C[C@@H]2C)cc1,–,–,–,–,·
COc1ccc(C(NC(=O)c2cc(OC)ccc2OC)c2ccccc2)cc1 (stereo unspecified),–,–,–,·,–
COc1ccc(CN(C)C[C@H]2OCCCC[C@H](C)Oc3ccc(NS(=O)(=O)c4ccc(C)cc4)cc3C(=O)N([C@H](C)CO)C[C@H]2C)cc1,–,–,–,–,·
C[C@H]1CN([C@@H](C)CO)C(=O)c2cc(NS(=O)(=O)c3ccc(F)cc3)ccc2O[C@@H]1CN(C)S(=O)(=O)c1cccs1,–,–,–,–,81.1
Nc1c(Cl)cc(-c2csc(N3CCCC3c3nc4cc(Cl)c(N5CCCCC5)cc4n3CCCO)n2)cc1Cl (stereo unspecified),–,–,15,·,–
COc1ccc(-c2ccccc2[C@H]2[C@@H](C#N)N(C(=O)C3CCCC3)[C@H]2CO)cc1,–,–,–,–,·
Oc1[nH]c2ccccc2c1C=NCC1CCCO1 (stereo unspecified),·,·,·,–,121
SMILES,DENV2 CPE rescue,S100A4 inh HTS,SIRT5 inh,PGC1a acetyl inh,Statin myotox sup
CCOC(=O)C(C)n1cnc2c(nnn2-c2ccc(OC)cc2)c1=O (stereo unspecified),·,·,·,–,·
COc1cc(F)cc(C2=CC(=O)C[C@H](c3ccc(F)cc3)C2)c1,26,–,·,–,–
O=S(=O)(O)c1cc(O)c2cc(Nc3ccccc3)ccc2c1,–,–,·,–,–
C[C@@H]1CN([C@@H](C)CO)C(=O)c2cccc(NS(=O)(=O)c3ccc(Cl)cc3)c2O[C@@H]1CN(C)C(=O)Nc1ccc2c(c1)OCO2,–,–,–,–,–
C[C@@H]1CN([C@H](C)CO)C(=O)c2cc(NC(=O)Nc3cccc4ccccc34)ccc2O[C@@H]1CN(C)Cc1ccc(C(=O)Nc2ccccc2N)cc1,?,–,15,–,149
C[C@H]1CCCCO[C@H](CN(C)C(=O)C2CCCCC2)[C@@H](C)CN([C@@H](C)CO)C(=O)c2cc(NC(=O)c3ccccc3)ccc2O1,–,–,–,–,·
CC(=O)NC[C@H]1[C@@H](c2ccc(-c3ccccc3F)cc2)[C@@H](CO)N1C(C)=O,41.4,–,–,–,–
C[C@@H]1CCCCO[C@H](CN(C)C(=O)NC2CCCCC2)[C@@H](C)CN([C@H](C)CO)C(=O)c2cc(NC(=O)CCCCCC(=O)Nc3ccccc3N)ccc2O1,112.1,–,–,–,·
COc1ccc2[nH]cc(C(=O)CNc3nc(C)cs3)c2c1,·,·,·,–,125
CCC(=O)N1CCC2(CC1)CN(C(=O)Nc1ccc(F)cc1)[C@H](CO)c1c2c2ccc(OC)cc2n1C,–,–,–,·,·
C[C@H]1CN([C@@H](C)CO)C(=O)c2cccc(NC(=O)Nc3ccc4c(c3)OCO4)c2O[C@@H]1CN(C)C(=O)Nc1ccccc1,–,·,·,–,–
CCCNC(=O)N1[C@@H]2CNC[C@H]1C2c1ccc(/C=C/c2ccccc2)cc1 (stereo partly specified),–,–,–,–,·
CC(C)NC(=O)N(C)C[C@H]1OCCCC[C@@H](C)Oc2ccc(NC(=O)Nc3ccc4c(c3)OCO4)cc2C(=O)N([C@H](C)CO)C[C@@H]1C,–,–,–,–,·
C[C@H]1CN([C@@H](C)CO)C(=O)c2cc(NS(=O)(=O)c3cn(C)cn3)ccc2O[C@@H]1CN(C)Cc1ccc(C(F)(F)F)cc1,–,–,–,–,–
O=C(C1CCOCC1)N1CC(=O)N2[C@H](C1)[C@H](c1ccc(-c3ccccc3F)cc1)[C@@H]2CO,21,–,–,–,·
C[C@H](CO)N1C[C@H](C)[C@H](CN(C)S(=O)(=O)c2cccs2)Oc2ccc(NS(=O)(=O)c3ccc(F)cc3)cc2C1=O,–,–,–,–,–
C[C@@H]1CN([C@H](C)CO)C(=O)c2cccc(NC(=O)Nc3ccc4c(c3)OCO4)c2O[C@H]1CN(C)C(=O)Nc1ccccc1,100.0,·,·,–,–
CS(=O)(=O)N(CC(=O)N1CCCC1)c1cccc(F)c1,–,–,101,·,–
COc1ccc(-c2ccccc2[C@H]2[C@@H](C#N)N(C(=O)NC3CCCC3)[C@H]2CO)cc1,?,–,–,–,·
O=C(C[C@H]1CC[C@@H]2[C@H](COC[C@@H](O)CN2C(=O)Nc2ccc(F)cc2)O1)NCCc1ccccc1,–,106,–,–,–
CCOc1ccc(/C=C2\SC(=O)N(CCNC(=O)CN3C(=O)NC4(CCCC4)C3=O)C2=O)cc1OC,55.6,–,–,–,·
COc1ccc(S(=O)(=O)Nc2ccc3c(c2)CC(=O)N([C@@H](C)CO)C[C@H](C)[C@H](CN(C)C(=O)Nc2ccccc2)O3)cc1,–,–,–,–,–
